Laboratory results from ChEMBL document CHEMBL4651341, “The discovery of a novel series of compounds with single-dose efficacy against juvenile and adult Schistosoma species” (PLoS Negl Trop Dis, 2021).
pEC50: −log10 of the molar value. ≈ marks a conversion by molar mass, not a printed value.

Key:
[1] = Mean oral bioavailability in Swiss albino male mice at […] per compound (administered in a mixture of 5 compounds to 3 mice) assessed by LCMS/MS.; note: dose 2.5 mg/kg; format: ADME, organism-based; conditions: male, Swiss albino, mouse, in vivo, read-out: Bioavailability
[2] = Mean AUC inf in Swiss albino male mice at 1 mg/kg per compound (administered iv in a mixture of 5 compounds to 3 mice) assessed by LCMS/MS.; format: ADME, organism-based; conditions: mouse, in vivo; for AUC(0-inf): male, Swiss albino
Procedure, shortened: (§1)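 Male Swiss albino mice (~30 g), 3 per experiment, mostly dosed as mixtures of 5 compounds iv via the lateral tail vein. Vehicle: 10% DMSO/90% 50 mM Na2HPO4 with 0.5% Tween-80. Blood sampled at 5, 15, 30 min and 1, 2, 4, 8, 24 h. Plasma stored at −20 °C and quantified by LC-MS after acetonitrile precipitation.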

[3] = Mean observed clearance in Swiss albino male mice at 1 mg/kg per compound (administered iv in a mixture of 5 compounds to 3 mice) assessed by LCMS/MS.; format: ADME, organism-based; conditions: mouse, in vivo; procedure, shortened: as §1
[4] = Mean volume of distribution at steady state in Swiss albino male mice at 1 mg/kg per compound (administered iv in a mixture of 5 compounds to 3 mice) assessed by LCMS/MS.; format: ADME, organism-based; conditions: mouse, in vivo, read-out: Volume
Procedure, shortened: (§2)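 Male Swiss albino mice (~30 g), 3 per experiment, mostly dosed as mixtures of 5 compounds iv via the lateral tail vein. Vehicle: 10% DMSO/90% 50 mM Na2HPO4 with 0.5% Tween-80. Plasma stored at −20 °C and quantified by LC-MS after acetonitrile precipitation.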

[5] = Mean half-life in Swiss albino male mice at 1 mg/kg per compound (administered iv in a mixture of 5 compounds to 3 mice) assessed by LCMS/MS.; format: ADME, organism-based; conditions: mouse, in vivo; procedure, shortened: as §2
[6] = Mean plasma concentration at 24h in Swiss albino male mice at […] per compound (administered orally in a mixture of 5 compounds to 3 mice) assessed by LCMS/MS.; format: ADME, organism-based; conditions: mouse, po
[7] = Mean plasma concentration at 4h in Swiss albino male mice at […] per compound (administered orally in a mixture of 5 compounds to 3 mice) assessed by LCMS/MS.; format: ADME, organism-based; conditions: mouse, po
[8] = Mean time to peak plasma concentration in Swiss albino male mice at […] per compound (administered orally in a mixture of 5 compounds to 3 mice) assessed by LCMS/MS.; format: ADME, organism-based; conditions: mouse, po
[9] = Percentage of parent compound remaining after incubation for 90 minutes with cyropreserved human hepatocytes at a concentration of 1uM compound and 1 million cells/uL, determined by LCMS/MS; format: ADME, tissue-based, Hepatocyte; conditions: cryopreserved human hepatocytes, read-out: Stability
Procedure, shortened: (§3)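 Compound was incubated at 1 µM final (2 µM working solution mixed 1:1 with hepatocyte suspension) in supplemented KHB pH 7.4. Conditions: 37 °C, 5% CO2, gentle mixing, duplicates. Reaction quenched with ice-cold acetonitrile containing standard; analysed by LC-MS/MS. % remaining = AUC at t / AUC at T0.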

[10] = Percentage of parent compound remaining after incubation for 90 minutes with cyropreserved mouse hepatocytes at a concentration of 1uM compound and […], determined by LCMS; format: ADME, tissue-based, Hepatocyte; conditions: cryopreserved mouse hepatocytes, read-out: Stability; procedure, shortened: as §3
[11] = Solubility at 25 degC of compound (diluted from DMSO) in PBS at pH 7.4 determined after 24h (1h sonication, 22h shaking, 1h sonication) by LCMS/MS; format: physicochemical
Schistosoma mansoni [12] = assay: Concentration required to kill 50% of 42 day old worms 5 days after drug treatment.; format: functional, organism-based; conditions: Puerto Rican, 120 h
Procedure, shortened: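 Adult S. mansoni were perfused from CD1 mice 6 weeks post-infection and washed. They were cultured 3 pairs per well in 1 mL DMEM with 2 mM glutamine, penicillin/streptomycin and 10% FCS […] at 37 °C, 5% CO2. Viability of individual worms was scored on day 5 (120 h).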

Schistosoma mansoni [13] = assay: Concentration required to kill 50% of 21 day old worms 5 days after drug treatment.; format: functional, organism-based; conditions: Puerto Rican, 120 h
Procedure, shortened: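 Juvenile S. mansoni (Puerto Rican strain) were perfused from CD1 mice 3 weeks post-infection and washed. They were cultured 6–8 per well in 200 µL DMEM with 2 mM glutamine, penicillin/streptomycin and 10% FCS at 37 °C, 5% CO2. Viability of individual worms was scored on day 5 after dosing (120 h).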

[14] = Concentration required to kill 50% HepG2 cells as detected by MTT staining; format: toxicity, cell-based; conditions: homo sapiens, read-out: TC50 (the source's name)
[15] = Plasma protein binding determined at 10uM by LC-MS/MS.; format: ADME, cell-free; conditions: mouse
Procedure, shortened: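 Equilibrium dialysis of plasma spiked at 10 µM (0.1% DMSO) against PBS pH 7.4, 6 h at 37 °C, duplicates. Both chambers analysed by LC-MS/MS after acetonitrile precipitation. % free = buffer/plasma area ratio; recovery also calculated.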

[16] = Partition coefficient of compound between n-octanol and PBS (pH7.4); format: physicochemical; conditions: octanol/water, pH 7.4
Procedure, shortened: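 Shake-flask method using octanol and PBS pH 7.4, each pre-saturated with the other. Compound was shaken 2 h at 850 rpm, 25 °C, then the phases were separated by centrifugation and both layers diluted and analysed by LC-MS/MS. LogD = log(octanol AUC × relative dilution / buffer AUC).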

[17] = Percentage of parent compound remaining after incubation for 30 minutes with cyropreserved mouse hepatocytes at a concentration of 1uM compound and […], determined by LCMS; format: ADME, tissue-based, Hepatocyte; conditions: cryopreserved mouse hepatocytes, read-out: Stability; procedure, shortened: as §3
[18] = Concentration required to kill 50% MRC-5 cells as detected by Alamar blue staining; format: toxicity, cell-based, MRC5; conditions: homo sapiens, read-out: TC50 (the source's name)
[19] = Concentration of drug in plasma at 4h following oral drug adminstration at given dose. Determined by LCMS/MS; format: ADME, organism-based; conditions: CD1, mouse
Procedure, shortened: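 Plasma sampled from the mice of the efficacy experiments, each animal sampled once: one animal per group at 1, 4 and 8 h, two per group at 24 h. Plasma prepared by acetonitrile protein precipitation and analysed by LC-MS against a 10-point calibration line spiked in blank matrix, with QCs at three or more levels.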

[20] = male, Swiss albino, read-out: Clearance (converted)

Row | Compound | bioavailability [1] [%] | AUC(0-inf) [2] [ng·h/mL] | clearance [3, 20] [mL/min/kg] | Vd [4] [L/kg] | half-life [5] [min] | concentration at 24 h [6] [ng/mL] | concentration at 4 h [7] [ng/mL] | Tmax [8] [min] | remaining at 1.5 h, 1 µM [9] [%] | remaining at 1.5 h, 1 µM [10] [%] | solubility kinetic at 24 h [11] [µM] | Binding [15] [%] | Lipophilicity [16] | remaining at 0.5 h, 1 µM [17] [%] | pEC50 (Schistosoma mansoni [12]) | pEC50 (Schistosoma mansoni [13]) | CC50 [14] [µM] | also measured
1 | CC(C)c1nc2cnc(-c3cccc(C(F)(F)F)c3)cn2c1-c1ccc(O)cc1F | – | – | – | – | – | – | – | – | – | – | 6.8 (≈ 2.82 µg/mL) | 99.945 | 4.82 = | 54.4 | > 6.91 | 7.10 | 9 | CC50 [18]: 14.5 µM
2 | Oc1cc(F)c(-c2cnc3cnc(-c4cccc(C(F)(F)F)c4)cn23)c(F)c1 | 41.7 | 870 | 9.63 | 0.918 | 177 | 0.1 | 171 | 15 | – | – | 2.88 (≈ 1.13 µg/mL) | 99.595 | 3.12 = | 74.1 | 5.62 | 5.58 | 23.1 | CC50 [18]: 8.13 µM
3 | Oc1cc(F)c(-c2c(C3CC3)nc3cnc(-c4ccc(F)c(S(F)(F)(F)(F)F)c4)cn23)c(F)c1 | – | – | – | – | – | – | – | – | 40.2 | 84.9 | 41.1 (≈ 20.9 µg/mL) | – | – | – | 8.24 | 7.98 | 10.1 | –
4 | Fc1c(-c2c(C(F)(F)F)nc3cnc(-c4cccc(OC(F)(F)F)c4)cn23)ccc2[nH]ncc12 | 114 | 433 | 19.3 | 5.68 | 348 | 8.87 | 182 | 40 | 54 | 88.7 | – | – | – | – | 7.69 | 7.63 | 9.71 | –
5 | Cc1nc2cnc(-c3ccc(F)c(C(F)(F)F)c3)cn2c1-c1ccc(O)cc1F | 13.5 | 172 | 48.5 | 2.98 | 137 | 0.1 | 7.79 | 15 | – | – | 1.54 (≈ 0.624 µg/mL) | 99.805 | 3.39 = | 64.1 | > 6.11 | > 6.19 | > 11.1 | CC50 [18]: 15.8 µM
6 | COc1ccc(-c2c(C(F)(F)F)nc3cnc(-c4cccc(C(F)(F)C(F)(F)F)c4)cn23)cc1O | 9.77 | – | – | 4.94 | 127 | 0.1 | 8.54 | 15 | – | – | 1.05 (≈ 0.529 µg/mL) | 99.98 | 4.65 = | 75.3 | 7.68 | > 7.97 | > 11.1 | AUC [2]: 153 ng·h/mL; clearance [3]: 54.3 mL/min/kg
7 | CC(C)c1nc2cnc(-c3ccc(F)c(C(F)(F)F)c3)cn2c1-c1c(F)cc(O)cc1F | – | 466 | 18 | – | – | – | – | 15 | – | – | – | – | – | – | > 7.34 | – | 7.13 | concentration at 4 h [19]: 4140 ng/mL
8 | Fc1c(-c2c(C(F)(F)F)nc3cnc(-c4cccc(C(F)(F)C(F)(F)F)c4)cn23)ccc2[nH]ncc12 | – | – | 1.43 | – | – | – | 655 | – | – | – | – | – | 4.5 = | – | – | – | 10.9 | concentration at 4 h [19]: 1100 ng/mL
9 | CC(C)c1nc2cnc(-c3cccc(C(F)(F)F)c3)cn2c1-c1ccc(OP(=O)(O)O)cc1F | 5.44 | 131 | 69 | 1.26 | 31.7 | 0.1 | 5.46 | 15 | – | – | 204 (≈ 101 µg/mL) | 96.805 | 0.075 = | 39.6 | > 7.31 | 6.90 | 9.2 | –
10 | Fc1ccc(-c2cn3c(-c4ccc5[nH]ncc5c4F)c(C4CCC4)nc3cn2)cc1C(F)(F)F | – | – | – | – | – | – | – | – | 73.6 | 73.4 | – | – | – | – | 7.43 | 7.44 | – | –
11 | CC(C)c1nc2cnc(-c3ccc(F)c(C(F)(F)F)c3)cn2c1-c1ccc2[nH]ncc2c1F | – | – | – | – | – | – | 318 | 60 | – | – | – | – | 4.19 = | – | – | – | 12 | concentration at 4 h [19]: 1150 ng/mL
12 | Fc1ccc(-c2cn3c(-c4ccc5[nH]ncc5c4F)c(C4CC4)nc3cn2)cc1S(F)(F)(F)(F)F | – | – | – | – | – | – | – | – | 101 | 88.6 | 0.823 (≈ 0.423 µg/mL) | – | – | – | 7.76 | 7.53 | 14.8 | –
13 | Cc1nc2cnc(-c3cccc(C(F)(F)F)c3)cn2c1-c1c(F)cc(O)cc1F | 4 | 99.6 | 86 | 1.8 | 27.5 | 0.1 | 2.67 | 15 | – | – | 1.73 (≈ 0.701 µg/mL) | 99.88 | 3.81 = | 42.3 | – | 6.76 | 8.4 | –

Continued, in another order:

Row | bioavailability [1] [%] | AUC(0-inf) [2] [ng·h/mL] | clearance [3, 20] [mL/min/kg] | Vd [4] [L/kg] | half-life [5] [min] | concentration at 24 h [6] [ng/mL] | concentration at 4 h [7] [ng/mL] | Tmax [8] [min] | remaining at 1.5 h, 1 µM [9] [%] | remaining at 1.5 h, 1 µM [10] [%] | solubility kinetic at 24 h [11] [µM] | Binding [15] [%] | Lipophilicity [16] | remaining at 0.5 h, 1 µM [17] [%] | Compound | pEC50 (Schistosoma mansoni [12]) | pEC50 (Schistosoma mansoni [13]) | CC50 [14] [µM] | also measured
14 | 64 | 558 | 15 | 4.48 | 341 | 4.17 | 119 | 30 | 37.7 | 46.2 | 0.784 (≈ 0.338 µg/mL) | – | – | – | CC(C)c1cc(-c2cn3c(-c4ccc5[nH]ncc5c4F)c(C(C)C)nc3cn2)ccc1F | 8.40 | 8.30 | 11 | –
15 | – | – | – | – | – | – | 52.3 | 25 | – | – | – | – | – | – | CC(C)c1cc(-c2cn3c(-c4ccc5[nH]ncc5c4F)c(C(F)(F)F)nc3cn2)ccc1F | – | > 8.57 | > 17 | concentration at 4 h [19]: 1250 ng/mL
16 | 149 | 530 | – | – | 371 | – | 295 | 79.8 | – | – | – | – | 6.53 = | – | CC(C)c1cc(-c2cn3c(-c4ccc5[nH]ncc5c4F)c(C4CC4)nc3cn2)ccc1F | – | – | 15.8 | concentration at 4 h [19]: 104 ng/mL
17 | – | – | – | – | – | – | – | – | 37.8 | 59.3 | – | – | – | – | CCc1nc2cnc(-c3ccc(F)c(C(C)C)c3)cn2c1-c1ccc2[nH]ncc2c1F | 8.41 | 8.27 | 11.3 | –
18 | – | – | – | – | – | – | – | – | 25.3 | 52.1 | 1.35 (≈ 0.599 µg/mL) | – | – | – | CC(C)c1cc(-c2cn3c(-c4ccc5[nH]ncc5c4F)c(C4CCC4)nc3cn2)ccc1F | 8.14 | 8.37 | 10.9 | –
